From PubChem
Only some compounds are listed: those with a hit (about 2.4% of all), similar ones and a draw of the others.
HSV augment = HSV replication enhancement. maximum fold increase. HSV replication augmentation in cells, fold increase. actives 0.005% (n = 220,000). AID 1956; in the data active = maximum fold increase above about 1.5; inconclusive = no clear call, values can overlap the other calls; tested in PC3 cells
ROMK mod = modulates human ROMK potassium channel activity; P48048; Tet-inducible ROMK, thallium flux fluorescence; actives lie on both sides; B-score at 10 µM; actives 2% (n = 130,000); AID 1918;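 active = signal ratio slope over the read window, or its plate-corrected B-score, at least 3 SD from the plate mean, either direction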;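 also: B-score of the F/F0 ratio slope over 7 to 12 s after thallium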
Target sequence (P48048 whole entry, looked up): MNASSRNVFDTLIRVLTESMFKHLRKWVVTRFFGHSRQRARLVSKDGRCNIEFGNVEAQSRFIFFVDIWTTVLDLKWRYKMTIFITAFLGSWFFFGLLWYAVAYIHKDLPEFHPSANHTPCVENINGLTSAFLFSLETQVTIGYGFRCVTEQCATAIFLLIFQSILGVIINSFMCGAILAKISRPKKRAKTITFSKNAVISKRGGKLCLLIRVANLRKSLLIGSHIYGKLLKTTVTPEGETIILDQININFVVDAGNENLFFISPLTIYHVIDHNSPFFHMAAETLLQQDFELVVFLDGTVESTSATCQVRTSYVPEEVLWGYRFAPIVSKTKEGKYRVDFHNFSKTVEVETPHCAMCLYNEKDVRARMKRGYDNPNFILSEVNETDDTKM
bCat nuc transl = beta-catenin nuclear translocation modulation; HeLa beta-catenin nuclear translocation, immunofluorescence imaging; nuclear translocation activity, % at 5 µM; actives 0.3% (n = 190,000);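 active = nuclear translocation activity above 50% at 5 µM, with a well cell count of 50 or more; inconclusive = wells under 50 cells across six images, flagged as toxic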;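 also: per-cell ratio of nuclear to cytoplasmic median beta-catenin stain intensity; plate controls were DMSO negative control for no effect and GSK-3 inhibitor IX positive control for full effect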
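Read-out: Nuclear/cytoplasmic beta-catenin signal ratio, % activation | Assay system: Human HeLa cell line | Times: 24 h compound exposure at 37°C, 5% CO2 | Signal: Fluorescence imaging of beta-catenin antibody stain plus DAPI | Dosing: 5 µM primary, 0.02–20 µM confirmation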
INS promoter inh = TRM-6 insulin promoter activity inhibition; actives 0.9% (n = 130,000); TRM-6 cells (human fetal islet line), insulin promoter-eGFP reporter, imaging; reporter expression induced with tamoxifen; inhibition, % at 2 µM;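 active = inhibition above the mean plus 3 SD, with well images judged a real hit on visual review, cut at about 60% in these data, passing the limit was not always enough; inconclusive = inhibition over the cutoff but images rejected on review; inactive = inhibition not above the cutoff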
MT stabilizer = microtubule stabilizers in HeLa cells; HeLa tubulin immunostaining HCS, 24 h; share of cells brighter than vehicle mean+2SD; % tubulin-high responders, % at 10 µM; actives 0.83% (n = 200,000);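 active = plate Z-score above 3 for both tubulin-high and condensed-nucleus cell shares, with cell loss under 80%, at 10 µM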;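 also: anti alpha tubulin signal scored within the nucleus-defined area of each cell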
ROMK retest = human ROMK channel modulation, retest confirmation | shares compounds with ROMK mod | actives 54% (n = 3,000) | normalized thallium flux (F/F0 slope) at 10 µM | ROMK thallium flux, fluorescence ratio; stronger effect = lower value | AID 1917;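 active = Flux at 10 µM at least 3 SD below or above vehicle control mean in one or both replicates; inconclusive = no clear call, values can overlap the other calls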
Starred values were filed as active, the others as inactive.

What do the screens show for `C/C(=N\NC(=O)CCCNc1ccccc1)c1ccncc1`?
HSV augment: inactive; ROMK mod: 1.5; bCat nuc transl: 0; MT stabilizer: 2

What do the screens show for `O=C(COc1ccc(F)cc1)NN1C(=O)CSC1=S`?
HSV augment: inactive; ROMK mod: -0.014; bCat nuc transl: 0; INS promoter inh: -18; MT stabilizer: 2

How did CC(=O)c1sc(NC(=O)c2cc(=O)c3ccccc3o2)nc1C do in these assays?
HSV augment: inactive; ROMK mod: 2.9*; bCat nuc transl: 1; MT stabilizer: 3; ROMK retest: 0.077

How did CCOc1cc2c3c(c1)C(C)=CC(C)(C)N3C(=O)C2=O do in these assays?
HSV augment: inactive; ROMK mod: 3.2*; bCat nuc transl: 0; INS promoter inh: 13; MT stabilizer: 2; ROMK retest: 0.077

How did COc1ccc(C(=O)NN(C)c2nc(C(F)(F)F)nc3ccccc23)cc1 do in these assays?
HSV augment: inactive; ROMK mod: 3.5*; bCat nuc transl: 158*; MT stabilizer: 8; ROMK retest: 0.078

How did Cc1ccc(-c2nc(CSCC(=O)NCCN3CCN(Cc4ccccc4)CC3)c(C)o2)cc1 do in these assays?
HSV augment: inactive; ROMK mod: -3.7*; bCat nuc transl: 0; MT stabilizer: 6; ROMK retest: inconclusive

Results for O=C(O)/C(=C\c1ccccc1OC(F)F)Sc1nnc(-c2ccc(F)cc2)o1 ?
HSV augment: inactive; ROMK mod: -3*; bCat nuc transl: 2; INS promoter inh: -14; MT stabilizer: 3; ROMK retest: 0.056*

How did CCOC(=O)c1c(C)n(C)c2ccc(O)c(CN(CC)CC)c12 do in these assays?
HSV augment: inactive; ROMK mod: 0.73; bCat nuc transl: -10; INS promoter inh: 12; MT stabilizer: 1

Results for Clc1ccc(C2=C3CCCCn4c(-c5ccccc5)c[n+](c43)C2)cc1 ?
HSV augment: inactive; INS promoter inh: -8; MT stabilizer: 3; ROMK retest: 0.064*

How did COC(=O)c1cc(NC(=O)c2c(F)c(F)c(F)c(F)c2F)cc(C(=O)OC)c1 do in these assays?
HSV augment: inactive; bCat nuc transl: -5; INS promoter inh: 23; MT stabilizer: 2

What do the screens show for `COc1cc(/C=N/NC(=O)c2cccnc2)ccc1OCC(=O)N1CCOCC1`?
HSV augment: inactive; bCat nuc transl: 1; MT stabilizer: 4

How did O=C(/C=C/c1cccs1)c1ccc(N2CCOCC2)cc1 do in these assays?
HSV augment: inactive; ROMK mod: 2.5*; bCat nuc transl: 0; MT stabilizer: 3; ROMK retest: 0.076

How did CC(C)C(=O)c1cc2c(cc1NC(=O)Nc1cccc3ccccc13)OCCO2 do in these assays?
ROMK mod: -1.4; INS promoter inh: -62; MT stabilizer: 1

What do the screens show for `COc1ccc(/C=C2\SC(=O)N(CCNC(=O)C3CC(=O)N(c4ccccc4)C3)C2=O)cc1` (stereo unspecified)?
HSV augment: inactive; bCat nuc transl: -1; INS promoter inh: -3; MT stabilizer: 1

Results for COc1ccccc1N1CC=C(c2cccc([N+](=O)[O-])c2)NC1=O ?
HSV augment: inactive; ROMK mod: -0.71; bCat nuc transl: -1

Results for S=C(Nc1ccccc1)Nc1ccc(Cl)cn1 ?
HSV augment: inactive; bCat nuc transl: -3; INS promoter inh: 50; MT stabilizer: 4

What do the screens show for `O=C(N/N=C/c1c(O)n(-c2ccccc2Cl)c(=O)c2ccccc12)C1COc2ccccc2O1` (stereo unspecified)?
HSV augment: inactive; bCat nuc transl: -1; INS promoter inh: -184; MT stabilizer: 6

What do the screens show for `Nc1nc(SCC(=O)Nc2ncc(C(F)(F)F)cc2Cl)n[nH]1`?
HSV augment: inactive; ROMK mod: 0.74; bCat nuc transl: 6; INS promoter inh: 5; MT stabilizer: 2

Results for COc1ccc(N=Cc2c(O)c3ccccc3n2C(C)=O)cc1 ?
HSV augment: inconclusive; bCat nuc transl: 0; ROMK retest: 0.033*

What do the screens show for `CSc1cccc(CN2CCC(CO)(Cc3cccc(C(F)(F)F)c3)CC2)c1`?
HSV augment: inactive; ROMK mod: -3.5*; bCat nuc transl: -1; MT stabilizer: 4; ROMK retest: 0.063*

What do the screens show for `CCCC(C)C(=O)OCC(=O)Nc1ccc(Br)cc1` (stereo unspecified)?
HSV augment: inactive; ROMK mod: 0.16; bCat nuc transl: 0; INS promoter inh: 41; MT stabilizer: 4

What do the screens show for `Oc1c(Br)cc(Cl)cc1C=Nc1ccc(N2CCOCC2)cc1`?
HSV augment: inactive; ROMK mod: 0.57; bCat nuc transl: -3; INS promoter inh: 14; MT stabilizer: 1

What do the screens show for `Cc1ccc(C2c3c(oc4ccccc4c3=O)C(=O)N2c2nnc(C(C)C)s2)o1` (stereo unspecified)?
HSV augment: inactive; bCat nuc transl: -1; INS promoter inh: 10; MT stabilizer: 2

Results for Cc1ccc(N=Nc2c(N)nn3c(N)c(C#N)c(C)nc23)cc1 ?
HSV augment: inactive; ROMK mod: -1.4; bCat nuc transl: -3; INS promoter inh: 47; MT stabilizer: 2

How did CCOC(=O)CSc1nc2c(sc3ccccc32)c(=O)n1CCCN1CCOCC1 do in these assays?
HSV augment: inactive; ROMK mod: -0.63; bCat nuc transl: 0; INS promoter inh: 3; MT stabilizer: 3

What do the screens show for `Cc1nc2ccccc2n1CC(O)COc1ccccc1Cl` (stereo unspecified)?
HSV augment: inactive; ROMK mod: -1.6; bCat nuc transl: 3; INS promoter inh: inconclusive; MT stabilizer: 2; ROMK retest: 0.057*

How did O=C(Nc1cccnc1)c1ccc(Cl)c(S(=O)(=O)N2CCCCCC2)c1 do in these assays?
HSV augment: inactive; bCat nuc transl: -6; INS promoter inh: 3; MT stabilizer: 2; ROMK retest: inconclusive

Results for CC(C)OC(=O)CSc1nnc(CNc2nc(-c3ccccc3)cs2)n1C ?
HSV augment: inactive; ROMK mod: -2.7*; bCat nuc transl: -1; INS promoter inh: -36; MT stabilizer: 4; ROMK retest: 0.062*

What do the screens show for `CCCC(c1nnnn1Cc1ccc(F)cc1)N1CCN(C2CCCCC2)CC1` (stereo unspecified)?
HSV augment: inactive; bCat nuc transl: -2; MT stabilizer: 2; ROMK retest: 0.052*

What do the screens show for `Cc1cc2nnc(SCC(=O)N3CCCCC3)n2c(N)n1`?
HSV augment: inactive; ROMK mod: 1.3*; bCat nuc transl: -1; MT stabilizer: 2; ROMK retest: 0.083

How did O=S(=O)(Nc1cccc(-c2cn3cccnc3n2)c1)c1ccc(-c2ccccc2)cc1 do in these assays?
INS promoter inh: 7; MT stabilizer: 1; ROMK retest: 0.073

What do the screens show for `CN(C1CC(C)(C)NC(C)(C)C1)S(=O)(=O)CC12CCC(CC1=O)C2(C)C` (stereo unspecified)?
HSV augment: inactive; ROMK mod: 0.14; bCat nuc transl: 0

What do the screens show for `O=C(CSCc1ccccc1Cl)Nc1c[nH]c(=O)[nH]c1=O`?
HSV augment: inactive; bCat nuc transl: 0; INS promoter inh: 21; MT stabilizer: 2
